Published values gathered from unrelated publications.
Target: Dual specificity protein kinase CLK2 (CLK2, Homo sapiens, UniProt P49760)
Method: competition with immobilised ligand

CNC(=O)[C@@H]1CC[C@@H](n2c(-c3ccc4cnccc4c3)nc3ccc(C(=O)NCc4cccc(C(N)=O)c4)cc32)C1  remaining binding (binding; 1 µM): 100%
FC(F)(F)Oc1cccc(-c2cnc3ccc(-c4ccncc4)nn23)c1  remaining binding (cell-free assay; 5 µM): 6.2%
Nc1ncc2c(n1)-c1c([nH]c3ccc(C#CC4CC4)cc13)CCCC2  remaining binding (binding; 1 µM): 96%
CCN1CCN(Cc2ccc(C(=O)Nc3ccc(C)c(Oc4ccc5c(c4)CC(=O)N5)c3)cc2C(F)(F)F)CC1  remaining binding (binding; 1 µM): 100%
c1cncc(-c2cccc(Nc3nccc(NC4CCCCC4)n3)c2)c1  remaining binding (binding; 10 µM): 15%
O=C(c1ccc(Nc2ncc(Cl)c(-c3cc4ccccc4s3)n2)cc1)N1CCC(N2CCCC2)CC1  remaining binding (binding; 1 µM): 6.7%
Cc1cc(C)c(-n2ccn3nc(-c4cccnc4)cc23)cc1NC(=O)c1cc(C#N)cc(S(F)(F)(F)(F)F)c1  remaining binding (cell-free assay; 0.1 µM): 91%
O=C(NCCCN1CCOCC1)c1ccc(Nc2nccc(-c3cc4ccccc4s3)n2)cc1  remaining binding (binding; 1 µM): 28%
Nc1c(C(=O)NCc2ccc(C(=O)NCCCC3CCCCC3)cc2)cnn1-c1ccccc1  remaining binding (cell-free assay; 0.1 µM): 100%
COc1ncc2cc3ccccc3nc2c1C#N  remaining binding (cell-free assay; 5 µM): 76%
C[C@H](NC(=O)c1cnc2n1[C@](C)(Cc1ccc(C#N)cc1)C(=O)N2c1cc(Cl)c(F)c(Cl)c1)C(=O)NC1(c2ccccn2)CC1  remaining binding (cell-free assay; 1 µM): 97%
O=C(Nc1c[nH]nc1C(=O)NC1CCNCC1)c1cc(F)cc(F)c1  remaining binding (binding; 1 µM): 100%
CCOC(=O)c1cc2cc(-c3cc(C(=O)NCc4ccc(C(=O)O)cc4)nn3C)ccc2[nH]1  remaining binding (cell-free assay; 0.1 µM): 96%
O=C(NCCCN1CCOCC1)c1ccc(Nc2ncc(Cl)c(-c3ccc(Cl)s3)n2)cc1  remaining binding (binding; 1 µM): 5.7%
